ChEMBL document CHEMBL2021820, “Synthesis, vasorelaxant activity, and molecular modeling study of some new phthalazine derivatives” (Eur J Med Chem, 2012)
pIC50: −log10 of the molar value. Structures can show the parent of a compound that is named as a salt.

tested on: Thoracic aorta; test: Ratio of IC50 for prazosin to IC50 for compound in noradrenaline-contracted Wister rat thoracic aorta rings; format: functional

SMILES | Ratio IC50
CN1CCN(CC(=O)NNc2nncc3ccccc23)CC1 | 3
COc1ccccc1N1CCN(CCC(=O)NNc2nncc3ccccc23)CC1 | 5

tested on: Thoracic aorta; test: Vasorelaxant activity in Wister rat thoracic aorta rings assessed as reduction in maximal noradrenaline-induced spasms; format: functional, tissue-based
How it was run: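 Aortic preparations equilibrated for 2 h at 2 g resting tension. Contraction to norepinephrine hydrochloride (10^-6 M) was recorded before and after exposure to increasing concentrations of compound. Compounds came from a 0.01 M DMSO stock. Vehicle controls used DMSO alone at matching concentrations.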

SMILES | pIC50
CCOC(=O)N1CCN(CC(=O)NNc2nncc3ccccc23)CC1 | < 3.00
O=C(CN1CCOCC1)NNc1nncc2ccccc12 | 3.37
O=C(Cn1ccnc1)NNc1nncc2ccccc12 | 3.21
O=C(CCN1CCN(c2cccc(C(F)(F)F)c2)CC1)NNc1nncc2ccccc12 | 3.30
CN1CCN(CCC(=O)NNc2nncc3ccccc23)CC1 | 3.44
CCOC(=O)N1CCN(CCC(=O)NNc2nncc3ccccc23)CC1 | < 3.00
O=C(CCN1CCOCC1)NNc1nncc2ccccc12 | 3.24
O=C(CCn1ccnc1)NNc1nncc2ccccc12 | 3.09
COc1cc2nc(N3CCN(C(=O)c4ccco4)CC3)nc(N)c2cc1OC [PRAZOSIN HYDROCHLORIDE] | 3.32

Results, then the molecule that gave them:

pIC50 | SMILES
3.25 | O=C(CN1CCN(c2ccccc2)CC1)NNc1nncc2ccccc12
3.35 | O=C(CN1CCN(c2ccc(Cl)cc2)CC1)NNc1nncc2ccccc12
3.39 | O=C(CN1CCN(c2cccc(C(F)(F)F)c2)CC1)NNc1nncc2ccccc12
3.26 | COc1ccccc1N1CCN(CC(=O)NNc2nncc3ccccc23)CC1
3.80 | CN1CCN(CC(=O)NNc2nncc3ccccc23)CC1
3.57 | O=C(CCN1CCN(c2ccccc2)CC1)NNc1nncc2ccccc12
3.15 | O=C(CCN1CCN(c2ccc(Cl)cc2)CC1)NNc1nncc2ccccc12
4.00 | COc1ccccc1N1CCN(CCC(=O)NNc2nncc3ccccc23)CC1
